In ChEMBL document CHEMBL3351631, “Towards the next generation of dual Bcl-2/Bcl-xL inhibitors” (Bioorg Med Chem Lett, 2014):
In brackets after ≈: the same amount, converted by molar mass.

Assays:
RS4-11 = assay: Induction of apoptosis in human RS4:11 cells overexpressing BCL-2 assessed as caspase 3/7 activation after 6 hrs by quantitative luminescence assay; format: functional, cell-based; conditions: RS4-11, 6 h
How it was run: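 RS4;11 cells seeded 10,000/well in RPMI with 10% FBS; after 16 h, compound added in duplicate for 6 h at 37 °C. Equal volume of Caspase-Glo 3/7 reagent added, 1 h, luminescence read. DMSO set minimum and ABT-263 maximum caspase activity. EC50 averaged from at least two experiments.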

[1] = Equilibrium solubility of the compound at pH 7.4; format: physicochemical; conditions: buffer
[2] = target: Apoptosis regulator Bcl-2 (Homo sapiens, UniProt P10415); assay: Inhibition of c-terminal 6xHis-tagged Bcl-2 (amino acids 1 to 204) (unknown origin) preincubated for 1 hr prior to substrate addition measured after 20 mins by fluorescence polarization assay
Bcl-2-like protein 1 = Bcl-2-like protein 1 (Homo sapiens, UniProt Q07817); assay: Inhibition of c-terminal 6xHis-tagged Bcl-xL (amino acids 1 to 209) (unknown origin) preincubated for 1 hr prior to substrate addition measured after 20 mins by fluorescence polarization assay
How it was run: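 Bcl-xL (aa 1–209, C-terminal 6xHis) at 0.8 nM preincubated 1 h with serial antagonist dilutions, then 2 nM FITC-labelled Bim BH3 peptide tracer added; buffer 20 mM HEPES pH 7.5, 1 mM DTT, 0.005% Tween-20, 50 mM NaCl.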

[3] = Dissociation constant, pKa of the compound; format: physicochemical

Sequence of Bcl-2-like protein 1 (Q07817 whole entry, the tested form may be a part): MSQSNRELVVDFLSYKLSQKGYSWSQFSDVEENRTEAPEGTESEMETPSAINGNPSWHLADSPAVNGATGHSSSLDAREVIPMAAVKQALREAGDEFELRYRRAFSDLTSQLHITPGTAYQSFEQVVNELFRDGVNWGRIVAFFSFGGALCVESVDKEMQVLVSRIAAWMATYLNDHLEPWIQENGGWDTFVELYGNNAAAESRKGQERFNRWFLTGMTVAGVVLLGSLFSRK
Sequence of Apoptosis regulator Bcl-2 (P10415 whole entry, the tested form may be a part): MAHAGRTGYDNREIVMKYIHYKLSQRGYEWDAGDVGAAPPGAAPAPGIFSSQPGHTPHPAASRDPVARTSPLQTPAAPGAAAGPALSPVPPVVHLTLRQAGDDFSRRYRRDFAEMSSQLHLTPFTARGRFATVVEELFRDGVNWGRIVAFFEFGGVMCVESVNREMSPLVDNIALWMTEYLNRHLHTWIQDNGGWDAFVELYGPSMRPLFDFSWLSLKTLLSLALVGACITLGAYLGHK

EC50 (RS4-11) [nM]	solubility thermodynamic [1] [µM]	IC50 [2] [nM]	IC50 (Bcl-2-like protein 1) [nM]	pKa [3]	Compound
51	2 (≈ 2.09 µg/mL)	< 10	< 10	–	CN(C)C(=O)COc1ccc(-c2ccc(Cl)cc2)c(CN2CCN(c3ccc(C(=O)NS(=O)(=O)c4ccc(N[C@H](CCN5CCOCC5)CSc5ccccc5)c(S(=O)(=O)C(F)(F)F)c4)cc3)CC2)c1
> 1100	27 (≈ 26.8 µg/mL)	87	21	–	O=C(NS(=O)(=O)c1ccc(N[C@H](CCN2CCOCC2)CSc2ccccc2)c(S(=O)(=O)C(F)(F)F)c1)c1ccc(N2CCC(S(=O)(=O)c3ccccc3-c3ccc(Cl)cc3)CC2)cc1
201	–	< 10	15	–	O=C(NS(=O)(=O)c1ccc(N[C@H](CCN2CCOCC2)CSc2ccccc2)c(S(=O)(=O)C(F)(F)F)c1)c1ccc(N2CCN(Cc3ccncc3-c3ccc(Cl)cc3)CC2)cc1
> 10000	< 1	40	38	–	O=C(NS(=O)(=O)c1ccc(N[C@H](CCN2CCOCC2)CSc2ccccc2)c(S(=O)(=O)C(F)(F)F)c1)c1ccc(N2CCN(Cc3cn[nH]c3-c3ccc(Cl)cc3)CC2)cc1
420	< 1	< 10	< 10	–	Cn1ncc(CN2CCN(c3ccc(C(=O)NS(=O)(=O)c4ccc(N[C@H](CCN5CCOCC5)CSc5ccccc5)c(S(=O)(=O)C(F)(F)F)c4)cc3)CC2)c1-c1ccc(Cl)cc1
18	< 1	< 10	< 10	–	CN(C)C(=O)COc1cccc(-c2ccc(Cl)cc2)c1CN1CCN(c2ccc(C(=O)NS(=O)(=O)c3ccc(N[C@H](CCN4CCOCC4)CSc4ccccc4)c(S(=O)(=O)C(F)(F)F)c3)cc2)CC1
4	< 1	< 10	–	–	CN(C)CCOc1cccc(-c2ccc(Cl)cc2)c1CN1CCN(c2ccc(C(=O)NS(=O)(=O)c3ccc(N[C@H](CCN4CCOCC4)CSc4ccccc4)c(S(=O)(=O)C(F)(F)F)c3)cc2)CC1
23	< 1	< 10	< 10	–	CN(C)CCOc1ccc(-c2ccc(Cl)cc2)c(CN2CCN(c3ccc(C(=O)NS(=O)(=O)c4ccc(N[C@H](CCN5CCOCC5)CSc5ccccc5)c(S(=O)(=O)C(F)(F)F)c4)cc3)CC2)c1
11	14 (≈ 13.2 µg/mL)	11	16	–	O=C(NS(=O)(=O)c1ccc(N[C@H](CCN2CCOCC2)CSc2ccccc2)c(S(=O)(=O)C(F)(F)F)c1)c1ccc(N2CCN(Cc3ccccc3-c3ccc(Cl)cc3)CC2)cc1
> 3190	< 1	19	63	–	N=C(NS(=O)(=O)c1ccc(N[C@H](CCN2CCOCC2)CSc2ccccc2)c(S(=O)(=O)C(F)(F)F)c1)c1ccc(N2CCN(Cc3ccccc3-c3ccc(Cl)cc3)CC2)cc1
563	38 (≈ 35.9 µg/mL)	270	378	3.6	O=C(NS(=O)(=O)c1ccc(N[C@H](CCN2CCOCC2)CSc2ccccc2)c(S(=O)(=O)C(F)(F)F)c1)c1ccc(N2CCN(Cc3ccccc3-c3ccc(Cl)cc3)CC2)nn1
177	3 (≈ 2.83 µg/mL)	18	39	3.5	O=C(NS(=O)(=O)c1ccc(N[C@H](CCN2CCOCC2)CSc2ccccc2)c(S(=O)(=O)C(F)(F)F)c1)c1cnc(N2CCN(Cc3ccccc3-c3ccc(Cl)cc3)CC2)nc1
385	2 (≈ 1.9 µg/mL)	119	98	2.6	O=C(NS(=O)(=O)c1ccc(N[C@H](CCN2CCOCC2)CSc2ccccc2)c(S(=O)(=O)C(F)(F)F)c1)c1csc(N2CCN(Cc3ccccc3-c3ccc(Cl)cc3)CC2)n1
610	< 1	> 468	77	–	O=C(NS(=O)(=O)c1ccc(N[C@H](CCN2CCOCC2)CSc2ccccc2)c(S(=O)(=O)C(F)(F)F)c1)c1ccc(N2CC3(CN(Cc4ccccc4-c4ccc(Cl)cc4)C3)C2)cc1
> 1100	4 (≈ 3.9 µg/mL)	> 1100	308	–	O=C(NS(=O)(=O)c1ccc(N[C@H](CCN2CCOCC2)CSc2ccccc2)c(S(=O)(=O)C(F)(F)F)c1)c1ccc(P2(=O)CCN(Cc3ccccc3-c3ccc(Cl)cc3)CC2)cc1
> 1100	21 (≈ 20.5 µg/mL)	54	18	–	O=C(NS(=O)(=O)c1ccc(N[C@H](CCN2CCOCC2)CSc2ccccc2)c(S(=O)(=O)C(F)(F)F)c1)c1ccc(N2CCP(=O)(Cc3ccccc3-c3ccc(Cl)cc3)CC2)cc1
> 921	35 (≈ 33 µg/mL)	250	38	–	O=C(NS(=O)(=O)c1ccc(N[C@H](CCN2CCOCC2)CSc2ccccc2)c(S(=O)(=O)C(F)(F)F)c1)c1ccc(N2CCC(Oc3ccccc3-c3ccc(Cl)cc3)CC2)cc1
> 1100	–	65	< 10	–	O=C(NS(=O)(=O)c1ccc(N[C@H](CCN2CCOCC2)CSc2ccccc2)c(S(=O)(=O)C(F)(F)F)c1)c1ccc(N2CCC(C(=O)c3ccccc3-c3ccc(Cl)cc3)CC2)cc1
> 516	27 (≈ 25.9 µg/mL)	61	31	–	O=C(NS(=O)(=O)c1ccc(N[C@H](CCN2CCOCC2)CSc2ccccc2)c(S(=O)(=O)C(F)(F)F)c1)c1ccc(N2CCC(Sc3ccccc3-c3ccc(Cl)cc3)CC2)cc1
90	26 (≈ 25.4 µg/mL)	19	11	–	O=C(NS(=O)(=O)c1ccc(N[C@H](CCN2CCOCC2)CSc2ccccc2)c(S(=O)(=O)C(F)(F)F)c1)c1ccc(N2CCC([S@@+]([O-])c3ccccc3-c3ccc(Cl)cc3)CC2)cc1
> 1100	12 (≈ 11.7 µg/mL)	545	54	–	O=C(NS(=O)(=O)c1ccc(N[C@H](CCN2CCOCC2)CSc2ccccc2)c(S(=O)(=O)C(F)(F)F)c1)c1ccc(N2CCC([S@+]([O-])c3ccccc3-c3ccc(Cl)cc3)CC2)cc1
504	2 (≈ 1.93 µg/mL)	< 10	< 10	–	N#CC1(Cc2ccccc2-c2ccc(Cl)cc2)CCN(c2ccc(C(=O)NS(=O)(=O)c3ccc(N[C@H](CCN4CCOCC4)CSc4ccccc4)c(S(=O)(=O)C(F)(F)F)c3)cc2)CC1
395	< 1	< 10	< 10	–	NCC1(Cc2ccccc2-c2ccc(Cl)cc2)CCN(c2ccc(C(=O)NS(=O)(=O)c3ccc(N[C@H](CCN4CCOCC4)CSc4ccccc4)c(S(=O)(=O)C(F)(F)F)c3)cc2)CC1
1790	< 1.5	17	30	–	CCOC(=O)C1(Cc2ccccc2-c2ccc(Cl)cc2)CCN(c2ccc(C(=O)NS(=O)(=O)c3ccc(N[C@H](CCN4CCOCC4)CSc4ccccc4)c(S(=O)(=O)C(F)(F)F)c3)cc2)CC1
112	6 (≈ 5.83 µg/mL)	59	< 10	–	O=C(NS(=O)(=O)c1ccc(N[C@H](CCN2CCOCC2)CSc2ccccc2)c(S(=O)(=O)C(F)(F)F)c1)c1ccc(N2CCC(CO)(Cc3ccccc3-c3ccc(Cl)cc3)CC2)cc1
3980	< 1	21	21	–	O=C(NS(=O)(=O)c1ccc(N[C@H](CCN2CCOCC2)CSc2ccccc2)c(S(=O)(=O)C(F)(F)F)c1)c1ccc(N2CCN(Cc3ccccc3-c3ncc(Cl)cn3)CC2)cc1
14	–	–	–	–	CC1(C)CCC(c2ccc(Cl)cc2)=C(CN2CCN(c3ccc(C(=O)NS(=O)(=O)c4ccc(N[C@H](CCN5CCOCC5)CSc5ccccc5)c(S(=O)(=O)C(F)(F)F)c4)cc3)CC2)C1 [NAVITOCLAX]

Compound	EC50 (RS4-11) [nM]	solubility thermodynamic [1] [µM]	IC50 [2] [nM]	IC50 (Bcl-2-like protein 1) [nM]	pKa [3]
O=C(NS(=O)(=O)c1ccc(N[C@H](CCN2CCOCC2)CSc2ccccc2)c(S(=O)(=O)C(F)(F)F)c1)c1ccc(N2CCN(Cc3cccnc3-c3ccc(Cl)cc3)CC2)cc1	374	–	26	25	–
